According to ChEMBL document CHEMBL1139324, “Chemical modification and biological evaluation of new semisynthetic derivatives of 28,29-Didehydronystatin A1 (S44HP), a genetically engineered antifungal polyene macrolide antibiotic” (J Med Chem, 2009):
Values after ≈ are worked out from the molar mass of the structure shown.

Key:
[1] = tested on: Aspergillus niger; assay: Antifungal activity against Aspergillus niger ATCC 16404 after 48 hrs by broth microdilution method; type: functional; conditions: ATCC 16404, 48 h
Method in brief: (§1)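 Susceptibility of filamentous fungi (molds) by broth microdilution per NCCLS M38-A in 96-well microplates. The MIC is read as the lowest inhibitory concentration. It is given as one number when replicate data fully agreed.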

[2] = tested on: Candida albicans; assay: Antifungal activity against Candida albicans ATCC 14053 after 48 hrs by broth microdilution method; type: functional; conditions: ATCC 14053, 48 h
Method in brief: (§2)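 Yeast susceptibility by broth microdilution per NCCLS M27-A in 96-well plates. MIC is the lowest concentration inhibiting growth. Where repeat runs fully coincided, a single value is reported.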

[3] = Toxicity against human erythrocytes assessed as hemolytic activity at 5 ug/ml; type: cell-based, Erythrocyte; conditions: read-out: Activity
Method in brief: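 Lysis of erythrocytes in defibrinated human blood was measured under buffered conditions with compound at 5 µg/mL. Percent hemolysis is the mean of blood samples from two donors.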

[4] = tested on: Fusarium oxysporum; assay: Antifungal activity against Fusarium oxysporum VKM F-140 after 48 hrs by broth microdilution method; type: functional; method in brief: as §1
[5] = tested on: Vanrija humicola; assay: Antifungal activity against Cryptococcus humicolus ATCC 9949 after 48 hrs by broth microdilution method; type: functional; conditions: ATCC 9949, 48 h; method in brief: as §2

Compound	MIC [1] [µg/mL]	MIC [2] [µg/mL]	MIC [4] [µg/mL]	MIC [5] [µg/mL]	hemolysis at 5 ug/ml [3] [%]
C[C@@H]1[C@H](O)[C@@H](C)/C=C/C=C/C=C/C=C/C=C/C=C/C=C/[C@H](O[C@H]2O[C@@H](C)[C@H](O)[C@@H](NC[C@]3(O)OC[C@@H](O)[C@H](O)[C@@H]3O)[C@H]2O)C[C@@H]2O[C@](O)(C[C@@H](O)[C@H](O)CC[C@@H](O)C[C@@H](O)C[C@@H](O)CC(=O)O[C@H]1C)C[C@H](O)[C@H]2C(=O)O	2 (≈ 1.84 µM)	1 (≈ 0.921 µM)	8 (≈ 7.36 µM)	1 (≈ 0.921 µM)	8
C[C@@H]1[C@H](O)[C@@H](C)/C=C/C=C/C=C/C=C/C=C/C=C/C=C/[C@H](O[C@H]2O[C@@H](C)[C@H](O)[C@@H](N)[C@H]2O)C[C@@H]2O[C@](O)(C[C@@H](O)[C@H](O)CC[C@@H](O)C[C@@H](O)C[C@@H](O)CC(=O)O[C@H]1C)C[C@H](O)[C@H]2C(=O)NC1C2CC3CC(C2)CC1C3 (stereo partly drawn)	4 (≈ 3.78 µM)	4 (≈ 3.78 µM)	8 (≈ 7.57 µM)	4 (≈ 3.78 µM)	–
C[C@@H]1[C@H](O)[C@@H](C)/C=C/C=C/C=C/C=C/C=C/C=C/C=C/[C@H](O[C@H]2O[C@@H](C)[C@H](O)[C@@H](NCc3ccc(N(C)C)cc3)[C@H]2O)C[C@@H]2O[C@](O)(C[C@@H](O)[C@H](O)CC[C@@H](O)C[C@@H](O)C[C@@H](O)CC(=O)O[C@H]1C)C[C@H](O)[C@H]2C(=O)O	4 (≈ 3.78 µM)	2 (≈ 1.89 µM)	> 16	2 (≈ 1.89 µM)	–
C[C@@H]1[C@H](O)[C@@H](C)/C=C/C=C/C=C/C=C/C=C/C=C/C=C/[C@H](O[C@H]2O[C@@H](C)[C@H](O)[C@@H](NCc3ccccc3S(=O)(=O)O)[C@H]2O)C[C@@H]2O[C@](O)(C[C@@H](O)[C@H](O)CC[C@@H](O)C[C@@H](O)C[C@@H](O)CC(=O)O[C@H]1C)C[C@H](O)[C@H]2C(=O)O	4 (≈ 3.66 µM)	4 (≈ 3.66 µM)	> 16	4 (≈ 3.66 µM)	–
C[C@@H]1[C@H](O)[C@@H](C)/C=C/C=C/C=C/C=C/C=C/C=C/C=C/[C@H](O[C@H]2O[C@@H](C)[C@H](O)[C@@H](NC[C@]3(O)OC[C@@H](O)[C@@H](O[C@@H]4O[C@H](CO)[C@H](O)[C@H](O)[C@H]4O)[C@@H]3O)[C@H]2O)C[C@@H]2O[C@](O)(C[C@@H](O)[C@H](O)CC[C@@H](O)C[C@@H](O)C[C@@H](O)CC(=O)O[C@H]1C)C[C@H](O)[C@H]2C(=O)O	2 (≈ 1.6 µM)	2 (≈ 1.6 µM)	8 (≈ 6.41 µM)	2 (≈ 1.6 µM)	4
C[C@@H]1[C@H](O)[C@@H](C)/C=C/C=C/C=C/C=C/C=C/C=C/C=C/[C@H](O[C@H]2O[C@@H](C)[C@H](O)[C@@H](NC(=O)C(N)CCCCN)[C@H]2O)C[C@@H]2O[C@](O)(C[C@@H](O)[C@H](O)CC[C@@H](O)C[C@@H](O)C[C@@H](O)CC(=O)O[C@H]1C)C[C@H](O)[C@H]2C(=O)O (stereo partly drawn)	16 (≈ 15.2 µM)	8 (≈ 7.6 µM)	> 16	8 (≈ 7.6 µM)	–

More lines, main results first:

MIC [1] [µg/mL]	MIC [2] [µg/mL]	MIC [4] [µg/mL]	MIC [5] [µg/mL]	Compound	hemolysis at 5 ug/ml [3] [%]
4 (≈ 3.96 µM)	4 (≈ 3.96 µM)	16 (≈ 15.8 µM)	4 (≈ 3.96 µM)	C[C@@H]1[C@H](O)[C@@H](C)/C=C/C=C/C=C/C=C/C=C/C=C/C=C/[C@H](O[C@H]2O[C@@H](C)[C@H](O)[C@@H](N)[C@H]2O)C[C@@H]2O[C@](O)(C[C@@H](O)[C@H](O)CC[C@@H](O)C[C@@H](O)C[C@@H](O)CC(=O)O[C@H]1C)C[C@H](O)[C@H]2C(=O)NC(C)(CO)CO	–
4 (≈ 3.96 µM)	2 (≈ 1.98 µM)	8 (≈ 7.93 µM)	2 (≈ 1.98 µM)	COC(=O)[C@H](C)NC(=O)[C@H]1[C@@H]2C[C@@H](O[C@H]3O[C@@H](C)[C@H](O)[C@@H](N)[C@H]3O)/C=C/C=C/C=C/C=C/C=C/C=C/C=C/[C@H](C)[C@@H](O)[C@@H](C)[C@H](C)OC(=O)C[C@H](O)C[C@H](O)C[C@H](O)CC[C@@H](O)[C@H](O)C[C@](O)(C[C@@H]1O)O2	–
4 (≈ 4.08 µM)	2 (≈ 2.04 µM)	4 (≈ 4.08 µM)	4 (≈ 4.08 µM)	C[C@@H]1[C@H](O)[C@@H](C)/C=C/C=C/C=C/C=C/C=C/C=C/C=C/[C@H](O[C@H]2O[C@@H](C)[C@H](O)[C@@H](NCCCN)[C@H]2O)C[C@@H]2O[C@](O)(C[C@@H](O)[C@H](O)CC[C@@H](O)C[C@@H](O)C[C@@H](O)CC(=O)O[C@H]1C)C[C@H](O)[C@H]2C(=O)O	45
4 (≈ 3.63 µM)	4 (≈ 3.63 µM)	> 16	4 (≈ 3.63 µM)	C[C@@H]1[C@H](O)[C@@H](C)/C=C/C=C/C=C/C=C/C=C/C=C/C=C/[C@H](O[C@H]2O[C@@H](C)[C@H](O)[C@@H](N)[C@H]2O)C[C@@H]2O[C@](O)(C[C@@H](O)[C@H](O)CC[C@@H](O)C[C@@H](O)C[C@@H](O)CC(=O)O[C@H]1C)C[C@H](O)[C@H]2C(=O)N(C)CC(O)C(O)C(O)C(O)CO (stereo partly drawn)	–
